Results pooled from the literature.
Each line is one published result; the experiments were not run side by side. pIC50: −log10 of the molar value.
Cell line: PC-3
Effect on: cell growth or viability

| Structure (SMILES) | method | concentration | time | quantity | value |
| --- | --- | --- | --- | --- | --- |
| CSc1cccc(NC(=O)C2CCCN(C(=O)c3cccc(-c4ccco4)c3)C2)c1 (stereo not shown) | WST-1 | 100 µM |  | inhibition | 0% |
| COc1cccc(Oc2ccccc2NC(=O)CNC(=O)c2cccc3ccccc23)c1 | SRB |  | 48 h | GI50 | 0.282 µM |
| COCCCOc1ccnc(COc2ccc(NC(=O)Nc3ccc(OC)cc3)cc2)c1C | MTT |  | 72 h | pIC50 | 4.33 |
| CCN(CC)CCn1cccc1/C=N/NC(=O)Nc1cc2c(Nc3ccc(F)c(Cl)c3)ncnc2cc1O[C@H]1CCOC1 | MTT |  | 72 h | pIC50 | 6.82 |
| COc1ccc(C(=O)/C=C/c2cccc(Br)c2)cc1S(N)(=O)=O | SRB |  | 48 h | GI50 | 2 µM |
| O=C(CN1C(=O)/C(=C/c2ccccc2F)SC1=S)Nc1ccccc1 | MTT | 10 µM |  | inhibition | 16.8% |
| CN(C)C/C=N/NC(=O)Nc1cc2c(Nc3ccc(F)c(Cl)c3)ncnc2cc1O[C@H]1CCOC1 | MTT |  | 72 h | pIC50 | 5.19 |
| O=C(CN1C(=O)/C(=C/c2cccs2)SC1=S)Nc1ccccc1 | MTT | 10 µM |  | inhibition | 5.3% |
| COc1cc2ncnc(Nc3ccc(F)c(Cl)c3)c2cc1NC(=O)N/N=C/c1cccn1CCCN1CCCCC1 | MTT |  | 72 h | pIC50 | 5.97 |
| COc1ccc(C(=O)/C=C/c2ccccc2Br)cc1S(N)(=O)=O | SRB |  | 48 h | GI50 | 4.3 µM |
| C=CCOc1cccc(NC(=O)C2CCCN(C(=O)c3cc(C(F)(F)F)cc(C(F)(F)F)c3)C2)c1 (stereo not shown) | WST-1 | 100 µM |  | inhibition | 0% |
| CCOc1ccc(/C=C2\SC(=S)N(CC(=O)Nc3ccccc3)C2=O)cc1 | MTT | 10 µM |  | inhibition | 38% |
| C=CS(=O)(=O)Nc1ccc(Cn2cc(C[C@@]3(O)C[C@@H]4c5cc(OCc6cc(C)cc(C)c6)c(OCc6cc(C)cc(C)c6)cc5CCN4[C@@H](C)C3)nn2)cc1 | MTT |  |  | pIC50 | 6.24 |
| COc1ccc(C(=O)/C=C/c2cccnc2)cc1S(N)(=O)=O | SRB |  | 48 h | GI50 | 16.6 µM |
| O=C(CN1C(=O)/C(=C/c2cccc(Br)c2)SC1=S)Nc1ccccc1 | MTT | 10 µM |  | inhibition | 27.3% |
| COCCCOc1ccnc(COc2ccc(NC(=O)Nc3ccc(Cl)cc3)cc2)c1C | MTT |  | 72 h | pIC50 | < 4.00 |
| O=C(CN1C(=O)/C(=C/c2ccc(O)cc2)SC1=S)Nc1ccccc1 | MTT | 10 µM |  | inhibition | 24.9% |
| O=C(N/N=C/c1cccn1CCN1CCCCC1)Nc1cc2c(Nc3ccc(F)c(Cl)c3)ncnc2cc1O[C@H]1CCOC1 | MTT |  | 72 h | pIC50 | 5.80 |
| Cc1cc(C)cc(COc2cc3c(cc2OCc2cc(C)cc(C)c2)[C@H]2C[C@](O)(Cc4cn(CC5CC5)nn4)C[C@H](C)N2CC3)c1 | MTT |  |  | pIC50 | 6.52 |
